Compound activity as filed in PubChem.
Compounds with a hit are over-represented: about 2.8% of the library has one in this group of screens.
pPAFAH inh = pPAFAH enzyme inhibitors, primary screen, biochemical, fluorescence polarization, human. 330,000 tested, 1.5% active. recombinant pPAFAH, FP-rhodamine probe fluorescence polarization. AID 463082, 2010. inhibition, % at 3.39 µM. Platelet-activating factor acetylhydrolase (Homo sapiens), Q13093;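 active = inhibition above the mean inhibition across the screen plus 3 SD, cut at about 25% in these data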;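 note: inhibitors block binding of the rhodamine activity-based probe so polarization drops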
mABHD4 FP = ABHD4 inhibitors, primary screen, biochemical, fluorescence polarization, mouse; (Lyso)-N-acylphosphatidylethanolamine lipase (Mus musculus), Q8VD66; purified mABHD4, FP-Rh probe fluorescence polarization; inhibition, % at 8.92 µM; 370,000 tested, 0.54% active; AID 720543, 2013;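 active = inhibition exceeding the mean over every tested compound plus 3 SD, cut at about 30% in these data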
Target sequence (Q8VD66 whole entry, looked up): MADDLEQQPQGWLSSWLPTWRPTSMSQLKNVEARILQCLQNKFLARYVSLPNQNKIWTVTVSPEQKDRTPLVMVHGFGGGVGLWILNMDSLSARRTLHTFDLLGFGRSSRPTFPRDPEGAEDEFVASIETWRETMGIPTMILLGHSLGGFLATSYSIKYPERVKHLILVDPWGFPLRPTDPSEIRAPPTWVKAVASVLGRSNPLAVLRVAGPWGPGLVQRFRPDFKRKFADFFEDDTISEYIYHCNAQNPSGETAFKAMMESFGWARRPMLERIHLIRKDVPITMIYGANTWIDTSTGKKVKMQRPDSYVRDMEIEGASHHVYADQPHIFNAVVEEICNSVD
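Test system: mABHD4 protein; Read-out basis: % inhibition; Incubation: 45 min + 60 min at 25 °C; Repeats: single replicate; Technique: fluorescence polarization with parallel and perpendicular emission, 525/598 nm; Compound: 8.92 µM, single dose; Benchmarks: full inhibition S159A mutant plus DMSO, zero as sample-well median.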
PAFAH1B2 FP inh = PAFAH1B2 enzyme inhibitors, primary screen, biochemical, fluorescence polarization, human; Platelet-activating factor acetylhydrolase IB subunit alpha2 (Homo sapiens), P68402; recombinant PAFAH1B2, FP-rhodamine activity probe; inhibition, % at 3.39 µM; 340,000 tested, 1.2% active;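 active = inhibition above the mean of all tested compounds plus 3 SD, cut at about 24% in these data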
Target sequence (P68402 whole entry, looked up): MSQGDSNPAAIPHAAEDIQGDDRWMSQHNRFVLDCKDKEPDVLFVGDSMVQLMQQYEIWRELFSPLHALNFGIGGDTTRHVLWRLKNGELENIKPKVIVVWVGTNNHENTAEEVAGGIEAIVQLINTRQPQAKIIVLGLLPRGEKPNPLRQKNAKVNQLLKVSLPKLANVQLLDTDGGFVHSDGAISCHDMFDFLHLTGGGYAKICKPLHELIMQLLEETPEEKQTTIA
HTRA1 inh = HTRA1 serine protease inhibitors, primary screen, biochemical, fluorescence polarization, HTS | recombinant HTRA1, FP-rhodamine activity-based probe | inhibition, % at 5.96 µM | Q92743 | 340,000 tested, 0.5% active; in the data active = inhibition above about 36%
PAFAH1B3 FP inh = PAFAH1B3 enzyme inhibitors, primary screen, biochemical, fluorescence polarization, human; recombinant PAFAH1B3, FP-rhodamine probe; inhibition, % at 3.39 µM; 340,000 tested, 0.28% active; AID 492972, 2010;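 active = inhibition above the screen-wide average of all tested compounds plus 3 SD, cut at about 25% in these data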
PAFAH2 FP inh = PAFAH2 enzyme inhibitors, primary screen, biochemical, fluorescence polarization, human; Platelet-activating factor acetylhydrolase 2, cytoplasmic (Homo sapiens), Q99487; recombinant PAFAH2, FP-rhodamine activity probe; inhibition, % at 3.39 µM; 340,000 tested, 0.99% active;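 active = inhibition above the mean over all tested compounds plus 3 SD, cut at about 30% in these data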;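 note: inhibitors block probe labeling of enzyme so polarization drops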
PAFAH2 FP conf = PAFAH2 enzyme inhibitors, confirmation, biochemical, fluorescence polarization, human. shares compounds with PAFAH2 FP inh. recombinant PAFAH2, FP-rhodamine activity probe. inhibition, % at 3.39 µM. 2,300 tested, 65% active;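 active = mean inhibition over three repeats above a set limit taken from the earlier primary screen, cut at about 30% in these data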;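 note: inhibitor blocks binding of rhodamine activity probe so polarization falls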
Hits are given with their value; - = inactive; . = no result given.

SMILES	pPAFAH inh	mABHD4 FP	PAFAH1B2 FP inh	HTRA1 inh	PAFAH1B3 FP inh	PAFAH2 FP inh	PAFAH2 FP conf
COc1cccc(C(=O)COC(=O)c2ccc(NC(C)=O)cc2)c1	-	-	-	-	-	37	32
CCOc1ccc(/C=N/NC(=S)NC2CC3C=CC2C3)cc1 (stereo unspecified)	-	-	.	.	.	.	.
N#Cc1ccc(NC(=O)COC(=O)c2ccc(F)c(S(=O)(=O)N3CCOCC3)c2)cc1	-	-	-	-	-	48.0	38.7
CC(C)CN1C(=O)C[C@]2(C(=O)N(C)c3ccc(NC(=O)c4cc(F)ccc4F)cc32)C1c1ccccc1 (stereo partly specified)	.	-	.	.	.	.	.
CCOC(=O)c1c(CC(C)C)csc1/N=C/C1C(=O)CCCC1=O	-	-	-	-	-	33.4	-
O=C(COC(=O)c1ccc2c(c1)OCO2)Nc1ccccc1Cl	-	-	-	-	-	58	44
COc1ccc(C(=O)O)cc1S(=O)(=O)Nc1cc(Cl)ccc1N1CCOCC1	-	-	-	-	-	-	.
O=[N+]([O-])c1ccc(C=Nc2cccc3ccccc23)s1	-	.	-	-	-	66	-
NC(=S)n1[nH]c(-c2ccc([N+](=O)[O-])cc2)c(N=Nc2cccc(Cl)c2)c1=O	.	-	-	-	-	36.3	-
COc1ccc(C(=O)OCCN=C2NS(=O)(=O)c3ccccc32)cc1OC	-	-	-	-	-	43	-
O=C(COC(=O)c1ccc2[nH]c3c(c2c1)CCCC3)Nc1ccccc1Cl	-	-	-	-	-	32	-
COc1cc(SC)ccc1C(=O)OCC(=O)NCC(C)C	-	-	-	-	-	45	-
O=C(O)CCCCCn1c(SCC(=O)N2CCCC2)nc2ccsc2c1=O	-	-	-	-	-	-	.
CCOC(=O)CC[C@@]1(C(=O)OCC)C[C@@H](CC(=O)NCCCOC)C(=O)N2CCCC=C21	.	-	.	.	.	.	.
COc1cccc(/C=C2\CC3(OC(=O)C4CCCCC4)CCCN2C3)c1 (stereo unspecified)	.	-	.	.	.	.	.
O=C(NCC1CCCO1)C(Cc1ccccc1)N1C(=O)C2C3C=CC(C4CC34)C2C1=O (stereo unspecified)	-	-	-	-	-	43	-
COc1ccc(/C=C/C(=O)NC(C)CCc2ccccc2)cc1OC (stereo unspecified)	-	-	-	-	-	-	.
CC(=O)Nc1ccc(S(=O)(=O)NCCc2c[nH]c3ccc(C)cc23)cc1	.	-	-	-	-	-	.
O=C(COC(=O)Cc1ccc(F)cc1)NC1CCCCCC1	.	-	-	-	-	-	.
CC(NC(=O)COC(=O)c1ccccc1F)C1CC2CCC1C2 (stereo unspecified)	-	-	-	-	-	76	63
O=C(COC(=O)c1ccc(Cl)cc1)NCC1CCCCC1	-	-	-	-	-	59	60
CCCSc1nnc(-c2cccc(S(=O)(=O)N(C)C)c2)n1-c1cc(OC)ccc1OC	-	-	-	-	-	-	.
COc1ccc(C(=O)OCN2C(=O)c3ccccc3C2=O)cc1	-	-	-	-	-	36.8	-
O=C(O)c1ccccc1NSc1ccccc1[N+](=O)[O-]	-	-	-	-	-	37	-
Cc1cccc(Cn2cc(CN3CC(N4CCN(CCOC(=O)c5cc6ccccc6o5)CC4)CS3(=O)=O)nn2)c1 (stereo unspecified)	.	-	.	.	.	.	.
SMILES	pPAFAH inh	mABHD4 FP	PAFAH1B2 FP inh	HTRA1 inh	PAFAH1B3 FP inh	PAFAH2 FP inh	PAFAH2 FP conf
C=CCn1c(C)cc(C(=O)COC(=O)/C=C/c2ccc(OC)cc2)c1C	-	-	-	-	-	62	57
CCCC(Oc1ccc(Br)cc1)c1nc2c3cc(OC)c(OC)cc3nc(=S)n2[nH]1 (stereo unspecified)	-	-	-	-	-	33	-
O=C(COC(=O)c1ccc(O)cc1)Nc1ccc2c(c1)OCCO2	-	-	-	-	-	78	69
C[C@H]1[C@@H]2C[C@@]3(O[C@H](c4ccccn4)N=C3C[C@@H]1c1ccccc1)N(Cc1ccncc1)C2=O	.	-	.	.	.	.	.
CCOc1ccc(C2Nc3cccc4cccc(c34)N2)cc1OC	-	-	-	-	-	-	.
CC(C)Cc1csc(NC(=O)c2ccc(F)cc2)c1C(=O)O	-	-	-	-	-	37	-
COc1cc(/C=N/NC(=O)c2nc(-c3ccccc3)n(-c3ccccc3)n2)ccc1O	-	-	-	-	-	-	.
COc1ccc(/C=C/C(=O)OCC(=O)NC(C)CCc2ccccc2)cc1OC (stereo unspecified)	-	-	-	-	-	64	59
Cc1ccc(NC(=O)COC(=O)c2ccc(NC(=O)CC#N)cc2)cc1S(=O)(=O)N1CCOCC1	-	-	-	-	-	56.9	64.2
O=C(COC(=O)c1ccc(O)cc1)Nc1cc(C(F)(F)F)ccc1Cl	-	-	-	-	-	55	40
COC(=O)[C@]12C[C@H](CC(=O)NCc3cccs3)C(=O)N(CCc3ccc(OC)c(OC)c3)C1=C[C@H](C(C)(C)C)O[C@@H]2C	.	-	.	.	.	.	.
Cc1ccc(C)c(NC(=O)CN(C)C(=O)c2cc(-c3cccs3)nn2-c2ccccc2)c1	-	-	-	-	-	33	-
Cc1ccc(NC(=O)COC(=O)/C=C/c2ccco2)cc1S(=O)(=O)N(C)C	-	-	-	-	-	70	77
Cc1cccc(-c2cc3nc(-c4ccccc4)cc(=O)n3[nH]2)c1	-	-	-	-	-	41	-
N/C(Cc1ccc([N+](=O)[O-])cc1)=N\OC(=O)c1ccc2ccccc2c1	-	-	-	-	-	61.9	53.7
CCOC(=O)N1CCN(C(=O)C[C@H]2C[C@@]3(C(=O)OC)C(=C[C@H](COCc4ccccc4)O[C@@H]3C)N(Cc3cccc4ccccc34)C2=O)CC1	.	-	.	.	.	.	.
COc1ccc(-n2c(SCC(=O)Nc3cc(C)c(NC(=O)c4ccccc4)cc3OC)nnc2-c2ccco2)cc1	.	-	.	.	.	.	.
C#CCNC(=O)C[C@H]1C[C@@]2(C(=O)OC)C(=C[C@H](COCc3ccccc3)O[C@@H]2C)N(CCc2ccc(OC)c(OC)c2)C1=O	.	-	.	.	.	.	.
O=C(O)c1ccccc1OCc1ccccc1Br	-	-	-	-	-	-	.
O=C(COC(=O)c1ccccc1)Nc1cc(S(=O)(=O)N2CCCCCC2)ccc1Cl	-	-	-	-	-	30	-
COc1ccc(NC(=O)COC(=O)c2cccc(S(=O)(=O)N(C)C)c2)cc1	.	-	-	-	-	41	-
